Measurements from ChEMBL document CHEMBL1629532, “Design, synthesis, and structure-activity relationships of 3-ethynyl-1H-indazoles as inhibitors of the phosphatidylinositol 3-kinase signaling pathway” (J Med Chem, 2010).
pIC50: −log10 of the molar value. Calls of active or inactive are those of the source. The rule behind the calls is not given here.

Tests used:
[1] = biological target: Phosphatidylinositol 4,5-bisphosphate 3-kinase catalytic subunit alpha isoform (Homo sapiens, UniProt P42336); test: Inhibition of PI3Kalpha by LanthaScreen Eu kinase binding assay
Chain of Phosphatidylinositol 4,5-bisphosphate 3-kinase catalytic subunit alpha isoform (P42336 whole entry, canonical isoform): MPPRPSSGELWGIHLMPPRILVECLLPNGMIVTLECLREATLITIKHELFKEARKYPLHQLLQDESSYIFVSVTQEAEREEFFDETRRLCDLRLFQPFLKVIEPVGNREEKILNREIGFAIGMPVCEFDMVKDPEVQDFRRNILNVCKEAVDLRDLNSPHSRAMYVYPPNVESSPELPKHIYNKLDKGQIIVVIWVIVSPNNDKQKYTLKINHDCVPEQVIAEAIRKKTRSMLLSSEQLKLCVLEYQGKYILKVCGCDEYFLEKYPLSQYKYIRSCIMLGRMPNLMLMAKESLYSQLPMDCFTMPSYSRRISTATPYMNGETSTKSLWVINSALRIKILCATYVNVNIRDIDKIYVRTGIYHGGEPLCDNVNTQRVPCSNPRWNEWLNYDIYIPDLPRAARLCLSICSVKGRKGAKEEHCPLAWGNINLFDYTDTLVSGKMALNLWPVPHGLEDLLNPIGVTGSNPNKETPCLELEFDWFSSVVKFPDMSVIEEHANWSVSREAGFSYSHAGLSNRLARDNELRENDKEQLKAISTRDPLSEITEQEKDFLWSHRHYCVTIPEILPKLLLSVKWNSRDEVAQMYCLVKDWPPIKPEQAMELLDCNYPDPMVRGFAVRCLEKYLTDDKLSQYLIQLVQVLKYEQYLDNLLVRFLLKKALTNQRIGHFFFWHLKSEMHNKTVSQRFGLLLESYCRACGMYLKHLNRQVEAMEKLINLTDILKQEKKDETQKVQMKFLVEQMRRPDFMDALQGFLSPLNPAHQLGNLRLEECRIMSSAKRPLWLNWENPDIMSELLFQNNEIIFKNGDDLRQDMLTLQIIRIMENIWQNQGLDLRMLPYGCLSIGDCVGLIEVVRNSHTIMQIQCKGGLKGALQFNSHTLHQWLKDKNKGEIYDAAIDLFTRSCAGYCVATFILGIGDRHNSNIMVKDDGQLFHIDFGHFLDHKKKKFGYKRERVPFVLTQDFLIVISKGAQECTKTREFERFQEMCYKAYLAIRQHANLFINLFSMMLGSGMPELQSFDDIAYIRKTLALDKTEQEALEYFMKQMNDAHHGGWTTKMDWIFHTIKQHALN
In short: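 Eu kinase binding TR-FRET assay (tracer displacement). PIK3CA/PIK3R1 at 5 nM with kinase tracer 20 nM and Eu-anti-His antibody 2 nM, all final. Buffer 25 mM Tris-HCl, 5 mM MgCl2, 0.02% CHAPS.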

[2] = biological target: RAC-alpha serine/threonine-protein kinase (Homo sapiens) (UniProt P31749); test: Inhibition of AKT1 by biochemical assay
Chain of RAC-alpha serine/threonine-protein kinase (Homo sapiens) (P31749 whole entry): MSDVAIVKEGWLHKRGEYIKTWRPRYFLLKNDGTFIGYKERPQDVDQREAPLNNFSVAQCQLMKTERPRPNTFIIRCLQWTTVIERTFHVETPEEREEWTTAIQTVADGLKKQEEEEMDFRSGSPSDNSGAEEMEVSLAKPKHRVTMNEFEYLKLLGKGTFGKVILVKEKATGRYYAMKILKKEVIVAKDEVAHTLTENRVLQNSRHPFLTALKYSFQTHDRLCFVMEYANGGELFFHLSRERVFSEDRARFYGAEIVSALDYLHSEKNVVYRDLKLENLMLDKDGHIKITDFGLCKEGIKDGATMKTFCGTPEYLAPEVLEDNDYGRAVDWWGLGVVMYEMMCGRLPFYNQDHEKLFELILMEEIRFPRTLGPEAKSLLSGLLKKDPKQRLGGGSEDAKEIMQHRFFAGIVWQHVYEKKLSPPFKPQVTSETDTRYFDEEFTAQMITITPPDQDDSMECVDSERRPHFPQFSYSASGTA

[3] = biological target: T1, 3-phosphoinositide-dependent protein kinase 1 (Homo sapiens, UniProt O15530); test: Inhibition of PDK1 by Z'-LYTE kinase activity assay
T1 sequence (O15530 whole entry): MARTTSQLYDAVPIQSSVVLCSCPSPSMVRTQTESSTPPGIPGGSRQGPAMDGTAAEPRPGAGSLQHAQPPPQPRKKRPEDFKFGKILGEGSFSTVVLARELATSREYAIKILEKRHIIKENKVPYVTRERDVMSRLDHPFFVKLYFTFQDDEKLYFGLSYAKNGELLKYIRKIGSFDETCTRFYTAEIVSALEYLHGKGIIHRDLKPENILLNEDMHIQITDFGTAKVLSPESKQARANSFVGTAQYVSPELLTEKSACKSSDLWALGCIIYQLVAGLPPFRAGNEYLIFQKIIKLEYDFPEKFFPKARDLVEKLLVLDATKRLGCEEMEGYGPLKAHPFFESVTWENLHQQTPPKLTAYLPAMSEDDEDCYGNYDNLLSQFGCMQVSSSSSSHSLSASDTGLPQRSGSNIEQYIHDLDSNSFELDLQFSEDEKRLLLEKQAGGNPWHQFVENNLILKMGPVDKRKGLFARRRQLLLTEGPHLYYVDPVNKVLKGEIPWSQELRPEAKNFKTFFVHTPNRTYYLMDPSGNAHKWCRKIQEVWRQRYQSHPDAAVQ

[4] = biological target: T2, Serine/threonine-protein kinase mTOR (Homo sapiens, UniProt P42345); test: Inhibition of mTOR by LanthaScreen Eu kinase binding assay
In short: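 Eu kinase binding TR-FRET displacement with FRAP1 (mTOR) at 5 nM, kinase tracer 20 nM and Eu-anti-GST antibody 2 nM, all final. Buffer 25 mM Tris-HCl, 5 mM MgCl2, 0.02% CHAPS.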

[5] = biological target: T2, Serine/threonine-protein kinase mTOR; test: Inhibition of mTORC1 expressed in HEK293 cells assessed as PRAS40 Ser183 phosphorylation level by LanthaScreen cellular assay; format: cell-based
In short: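 HEK293E cells stably expressing GFP-substrate fusions (AKT for pThr308; PRAS40 for pSer183), 20,000 per well, serum-starved overnight in low-glucose DMEM + 0.1% BSA. Lysed with 2 nM Tb-labeled phosphospecific antibody; TR-FRET read after 2 h at room temperature. IC50 by curve fitting.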

MDA-MB-231 = test: Growth inhibition of human MDA-MB-231 cells after 72 hrs by ATPlite assay; format: functional; conditions: MDA-MB-231, 72 h
In short: (§1)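 Cells seeded at about 3000 per well, grown 24 h, then given fresh medium and test compound in triplicate at 0.5 to 100µM in DMSO (0.5% final). Exposure 72 h at 37 °C, 5% CO₂. Viability measured by ATPlite luminescence and normalized to DMSO-treated controls. GI50 obtained by curve fitting. HeLa cultured in DMEM/10% FBS; MCF7, MDA-MB-231 and PC3 cultured in RPMI+GlutaMAX/10% FBS.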

PC-3 = test: Growth inhibition of human PC3 cells after 72 hrs by ATPlite assay; format: functional; conditions: PC-3, 72 h; in short: as §1
MCF7 = test: Growth inhibition of human MCF7 cells after 72 hrs by ATPlite assay; format: functional; conditions: MCF7, 72 h; in short: as §1
[6] = biological target: T3, Phosphatidylinositol 4,5-bisphosphate 3-kinase catalytic subunit delta isoform (Homo sapiens, UniProt O00329); test: Inhibition of PI3Kdelta; conditions: read-out: IC50
T3 sequence (O00329 whole entry): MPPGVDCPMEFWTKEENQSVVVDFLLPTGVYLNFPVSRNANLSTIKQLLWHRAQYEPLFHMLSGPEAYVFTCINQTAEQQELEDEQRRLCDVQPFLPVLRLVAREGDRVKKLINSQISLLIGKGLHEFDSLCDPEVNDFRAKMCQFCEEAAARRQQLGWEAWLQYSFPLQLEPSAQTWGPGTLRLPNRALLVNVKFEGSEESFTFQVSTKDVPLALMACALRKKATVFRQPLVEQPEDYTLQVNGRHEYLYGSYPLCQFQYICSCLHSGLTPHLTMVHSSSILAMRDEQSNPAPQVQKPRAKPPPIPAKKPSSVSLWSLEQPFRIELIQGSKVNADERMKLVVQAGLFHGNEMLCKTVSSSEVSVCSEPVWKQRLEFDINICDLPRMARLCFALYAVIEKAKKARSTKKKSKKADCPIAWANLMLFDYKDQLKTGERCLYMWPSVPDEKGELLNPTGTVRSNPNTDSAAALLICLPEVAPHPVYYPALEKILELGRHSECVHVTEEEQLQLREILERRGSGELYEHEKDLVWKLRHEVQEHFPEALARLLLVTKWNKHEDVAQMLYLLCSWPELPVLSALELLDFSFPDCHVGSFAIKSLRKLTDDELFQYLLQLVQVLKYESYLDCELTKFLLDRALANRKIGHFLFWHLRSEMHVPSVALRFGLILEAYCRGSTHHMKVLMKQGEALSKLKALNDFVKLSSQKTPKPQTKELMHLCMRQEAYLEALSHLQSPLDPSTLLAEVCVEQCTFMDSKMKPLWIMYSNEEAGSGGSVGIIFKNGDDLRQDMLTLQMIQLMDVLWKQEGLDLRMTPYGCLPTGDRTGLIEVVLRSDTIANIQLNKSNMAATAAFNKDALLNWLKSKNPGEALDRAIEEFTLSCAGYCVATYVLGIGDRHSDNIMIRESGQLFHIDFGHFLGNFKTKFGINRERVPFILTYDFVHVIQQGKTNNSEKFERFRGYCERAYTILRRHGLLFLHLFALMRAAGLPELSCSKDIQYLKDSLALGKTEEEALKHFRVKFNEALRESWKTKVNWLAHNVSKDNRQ

[7] = biological target: Phosphatidylinositol 4,5-bisphosphate 3-kinase catalytic subunit gamma isoform (Homo sapiens, UniProt P48736); test: Inhibition of PI3Kgamma
Chain of Phosphatidylinositol 4,5-bisphosphate 3-kinase catalytic subunit gamma isoform (P48736 whole entry, canonical isoform): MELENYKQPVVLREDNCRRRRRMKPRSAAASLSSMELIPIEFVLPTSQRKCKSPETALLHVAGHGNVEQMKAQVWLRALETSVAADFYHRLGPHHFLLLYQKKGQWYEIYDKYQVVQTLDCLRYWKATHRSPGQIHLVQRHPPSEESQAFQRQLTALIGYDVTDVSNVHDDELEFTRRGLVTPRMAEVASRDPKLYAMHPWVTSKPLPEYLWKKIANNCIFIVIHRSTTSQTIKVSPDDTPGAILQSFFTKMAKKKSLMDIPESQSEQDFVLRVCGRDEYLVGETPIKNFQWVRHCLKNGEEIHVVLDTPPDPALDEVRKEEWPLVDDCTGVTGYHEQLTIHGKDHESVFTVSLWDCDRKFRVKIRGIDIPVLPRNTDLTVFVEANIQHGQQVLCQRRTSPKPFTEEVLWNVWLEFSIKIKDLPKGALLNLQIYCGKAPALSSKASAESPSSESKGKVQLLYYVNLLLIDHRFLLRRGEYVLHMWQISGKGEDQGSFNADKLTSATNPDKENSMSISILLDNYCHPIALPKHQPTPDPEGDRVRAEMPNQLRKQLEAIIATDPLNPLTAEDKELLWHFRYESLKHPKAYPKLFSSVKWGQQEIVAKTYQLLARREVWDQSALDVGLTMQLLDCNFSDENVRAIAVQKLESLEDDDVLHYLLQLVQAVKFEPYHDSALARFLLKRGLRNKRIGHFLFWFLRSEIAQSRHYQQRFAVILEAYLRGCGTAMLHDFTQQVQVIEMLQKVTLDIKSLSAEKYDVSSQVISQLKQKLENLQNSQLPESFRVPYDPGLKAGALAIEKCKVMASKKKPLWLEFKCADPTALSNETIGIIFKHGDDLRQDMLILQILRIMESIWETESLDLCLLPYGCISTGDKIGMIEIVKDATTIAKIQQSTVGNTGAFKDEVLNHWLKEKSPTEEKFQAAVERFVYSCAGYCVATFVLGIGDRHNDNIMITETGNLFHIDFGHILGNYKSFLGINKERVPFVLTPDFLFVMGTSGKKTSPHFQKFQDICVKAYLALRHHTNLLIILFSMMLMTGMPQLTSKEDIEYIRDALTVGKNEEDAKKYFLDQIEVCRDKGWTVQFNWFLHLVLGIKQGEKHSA

Plasma = test: Metabolic stability in rat plasma assessed as compound remaining at 1 uM after 60 mins by Lc/Ms method; format: ADME, cell-free; conditions: 1 h
In short: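 Compound at 1 µM (2.5% DMSO final) in fresh rat plasma at 37 °C. Stopped at 0, 30 and 60 min with two volumes methanol plus internal standard, then LC-MS. Percent parent remaining relative to 0 min, from peak area ratios to internal standard. Duplicate runs, with a plasma-labile positive control.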

Liver microsomes = test: Metabolic stability in rat liver microsomes; format: ADME, Microsome
In short: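 Rat liver microsomes (1 mg/ml protein) with 4µM compound in 50mM phosphate pH 7.2. Pre-incubated 5 min at 37.5 °C, then started with 2mM NADPH and run 1 h. Samples taken every 15 min, quenched in methanol with internal standard, analyzed by LC-MS. Duplicate runs alongside two control compounds of known half-life. Half-life reported.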

HeLa = test: Growth inhibition of human HeLa cells after 72 hrs by ATPlite assay; format: functional; in short: as §1

| SMILES | pIC50 [1] | inhibition [2] | pIC50 [3] | pIC50 [4] | pIC50 [5] | GI50 (MDA-MB-231) [µM] | GI50 (PC-3) [µM] | GI50 (MCF7) [µM] | pIC50 [6] | pIC50 [7] | Stability (Plasma) [%] | t1/2 (Liver microsomes) [h] | GI50 (HeLa) [µM] |
| --- | --- | --- | --- | --- | --- | --- | --- | --- | --- | --- | --- | --- | --- |
| C(#Cc1n[nH]c2ncccc12)c1ccncc1 | 5.52 | inactive | < 4.30 | – | – | – | – | – | – | – | – | – | – |
| FC(F)(F)c1cc(C#Cc2n[nH]c3ccccc23)cc(C(F)(F)F)c1 | < 4.00 | inactive | < 4.00 | < 4.00 | < 4.00 | – | – | – | – | – | – | – | – |
| CN(C)CC#Cc1n[nH]c2ccccc12 | < 4.30 | inactive | < 4.00 | < 4.00 | < 4.30 | – | – | – | – | – | – | – | – |
| Nc1cccc(C#Cc2n[nH]c3ccccc23)c1 | – | inactive | – | – | – | 8.29 | 2.84 | 10.4 | < 4.00 | < 4.00 | 100 | > 1 | 5.21 |
| C(#Cc1n[nH]c2ccccc12)c1ccsc1 | < 4.00 | inactive | < 4.00 | < 4.00 | < 4.00 | – | – | – | – | – | – | – | – |
| Nc1ccccc1C#Cc1n[nH]c2ccccc12 | < 4.00 | inactive | < 4.00 | < 4.00 | < 4.30 | – | – | – | – | – | – | – | – |
| C(#Cc1n[nH]c2ccccc12)c1ccccn1 | < 4.00 | inactive | < 4.60 | < 4.00 | < 4.30 | – | – | – | – | – | – | – | – |
| C(#CC1CCCC1)c1n[nH]c2ccccc12 | < 4.00 | inactive | < 4.00 | < 4.00 | < 4.30 | – | – | – | – | – | – | – | – |

More lines, now with the values ahead:

| pIC50 [1] | inhibition [2] | pIC50 [3] | pIC50 [4] | pIC50 [5] | GI50 (MDA-MB-231) [µM] | GI50 (PC-3) [µM] | GI50 (MCF7) [µM] | pIC50 [6] | pIC50 [7] | Stability (Plasma) [%] | t1/2 (Liver microsomes) [h] | GI50 (HeLa) [µM] | SMILES |
| --- | --- | --- | --- | --- | --- | --- | --- | --- | --- | --- | --- | --- | --- |
| < 4.00 | inactive | < 4.00 | < 4.00 | < 4.30 | – | – | – | – | – | – | – | – | N#Cc1ccc(C#Cc2n[nH]c3ccccc23)cc1 |
| 5.98 | inactive | 4.41 | 5.30 | 4.97 | 8.28 | 2.51 | 3.23 | < 4.00 | < 4.00 | – | – | – | Nc1ccc(C#Cc2n[nH]c3ccccc23)cc1 |
| < 4.00 | inactive | < 4.30 | < 4.00 | < 4.30 | – | – | – | – | – | – | – | – | C(#Cc1n[nH]c2ccccc12)c1ccccc1 |
| 5.05 | inactive | < 4.30 | 5.30 | < 5.00 | – | – | – | – | – | – | – | – | C(#Cc1n[nH]c2ncccc12)c1cccnc1 |
| < 4.00 | inactive | < 4.00 | < 4.00 | < 4.30 | – | – | – | – | – | – | – | – | C(#CC1CC1)c1n[nH]c2ccccc12 |
| < 4.00 | inactive | < 4.00 | < 4.00 | < 3.70 | – | – | – | – | – | – | – | – | Fc1cc(F)cc(C#Cc2n[nH]c3ccccc23)c1 |
| – | inactive | – | < 4.00 | < 4.30 | 10.5 | 6.81 | 3.66 | – | – | – | – | 5.21 | C(#Cc1n[nH]c2ccccc12)c1cccnc1 |
